Measurements as given in ChEMBL document CHEMBL5058577, “EUbOPEN Chemogenomics Library 2 (Multiplex)” (2022).

System: HEK-293T
Assay: Multiplex assay against HEK293T
Format: toxicity, cell-based
Conditions: human
Summary of the method: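 Hoechst33342, BioTracker Green Microtubule Cytoskeleton Dye, MitoTracker Red and Annexin V Alexa Fluor 680 were added to live cells at seeding, and imaging on a CQ1 microscope at 37°C and 5% CO2 followed compound addition. Gating by CellPathfinder machine learning separated cells into Hoechst high-intensity objects or normal cells, then normal cells into healthy, pyknosed or fragmented nuclei, then pyknosed cells into mitotic or apoptotic. Per cents of healthy-nucleus cells are reported for the tubulin, mitochondrial-mass and membrane-permeability phenotypes.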

[1] = 12 h, 1 µM, compound concentration 1 uM, replicate 1
[2] = 12 h, 1 µM, compound concentration 1 uM, replicate 2
[3] = 12 h, 10 µM, compound concentration 10 uM, replicate 1
[4] = 12 h, 10 µM, compound concentration 10 uM, replicate 2
[5] = 24 h, 1 µM, compound concentration 1 uM, replicate 1
[6] = 24 h, 1 µM, compound concentration 1 uM, replicate 2
[7] = 24 h, 10 µM, compound concentration 10 uM, replicate 1
[8] = 24 h, 10 µM, compound concentration 10 uM, replicate 2
[9] = 48 h, 1 µM, compound concentration 1 uM, replicate 1
[10] = 48 h, 1 µM, compound concentration 1 uM, replicate 2
[11] = 48 h, 10 µM, compound concentration 10 uM, replicate 1
[12] = 48 h, 10 µM, compound concentration 10 uM, replicate 2

SMILES: Cc1sc2c(c1C)C(c1ccc(Cl)cc1)=N[C@H](CC(=O)OC(C)(C)C)c1nnc(C)n1-2
- Population Apoptotic (%) [1]: 40%
- Population Fragmented Nuclei (%) [1]: 8%
- Population Healthy Nuclei (%) [1]: 80%
- Population Hoechst High Intensity Objects (%) [1]: 8%
- Population Membrane Permeable-Phenotype (%) [1]: 0%
- Population Mitochondria Different-Phenotype (%) [1]: 49%
- Population Mitotic Cells (%) [1]: 60%
- Population Normal (%) [1]: 91%
- Population Pyknosed Nuclei (%) [1]: 10%
- Population Tubulin-Different-Phenotype (%) [1]: 32%
- Total Cell Count [1]: 478
- Population Apoptotic (%) [2]: 44%
- Population Fragmented Nuclei (%) [2]: 6%
- Population Healthy Nuclei (%) [2]: 76%
- Population Hoechst High Intensity Objects (%) [2]: 9%
- Population Mitochondria Different-Phenotype (%) [2]: 65%
- Population Mitotic Cells (%) [2]: 55%
- Population Normal (%) [2]: 90%
- Population Pyknosed Nuclei (%) [2]: 17%
- Population Tubulin-Different-Phenotype (%) [2]: 26%
- Total Cell Count [2]: 333
- Population Apoptotic (%) [3]: 41%
- Population Fragmented Nuclei (%) [3]: 7%
- Population Healthy Nuclei (%) [3]: 76%
- Population Hoechst High Intensity Objects (%) [3]: 7%
- Population Membrane Permeable-Phenotype (%) [3]: 0%
- Population Mitochondria Different-Phenotype (%) [3]: 74%
- Population Mitotic Cells (%) [3]: 58%
- Population Normal (%) [3]: 92%
- Population Pyknosed Nuclei (%) [3]: 15%
- Population Tubulin-Different-Phenotype (%) [3]: 67%
- Total Cell Count [3]: 395
- Population Apoptotic (%) [4]: 66%
- Population Fragmented Nuclei (%) [4]: 5%
- Population Healthy Nuclei (%) [4]: 72%
- Population Hoechst High Intensity Objects (%) [4]: 10%
- Population Mitochondria Different-Phenotype (%) [4]: 90%
- Population Mitotic Cells (%) [4]: 33%
- Population Normal (%) [4]: 89%
- Population Pyknosed Nuclei (%) [4]: 21%
- Population Tubulin-Different-Phenotype (%) [4]: 70%
- Total Cell Count [4]: 303
- Population Apoptotic (%) [5]: 32%
- Population Fragmented Nuclei (%) [5]: 10%
- Population Healthy Nuclei (%) [5]: 76%
- Population Hoechst High Intensity Objects (%) [5]: 5%
- Population Membrane Permeable-Phenotype (%) [5]: 0%
- Population Mitochondria Different-Phenotype (%) [5]: 29%
- Population Mitotic Cells (%) [5]: 68%
- Population Normal (%) [5]: 94%
- Population Pyknosed Nuclei (%) [5]: 13%
- Population Tubulin-Different-Phenotype (%) [5]: 19%
- Total Cell Count [5]: 609
- Population Healthy Nuclei (%) [6]: 82%
- Population Hoechst High Intensity Objects (%) [6]: 6%
- Population Mitochondria Different-Phenotype (%) [6]: 43%
- Population Mitotic Cells (%) [6]: 67%
- Population Normal (%) [6]: 93%
- Population Pyknosed Nuclei (%) [6]: 6%
- Population Tubulin-Different-Phenotype (%) [6]: 11%
- Total Cell Count [6]: 479
- Population Apoptotic (%) [7]: 41%
- Population Fragmented Nuclei (%) [7]: 8%
- Population Healthy Nuclei (%) [7]: 68%
- Population Hoechst High Intensity Objects (%) [7]: 4%
- Population Membrane Permeable-Phenotype (%) [7]: 0%
- Population Mitochondria Different-Phenotype (%) [7]: 64%
- Population Mitotic Cells (%) [7]: 58%
- Population Normal (%) [7]: 95%
- Population Pyknosed Nuclei (%) [7]: 23%
- Population Tubulin-Different-Phenotype (%) [7]: 46%
- Total Cell Count [7]: 468
- Population Apoptotic (%) [8]: 49%
- Population Fragmented Nuclei (%) [8]: 3%
- Population Healthy Nuclei (%) [8]: 76%
- Population Hoechst High Intensity Objects (%) [8]: 6%
- Population Membrane Permeable-Phenotype (%) [8]: 1%
- Population Mitochondria Different-Phenotype (%) [8]: 76%
- Population Mitotic Cells (%) [8]: 50%
- Population Normal (%) [8]: 93%
- Population Pyknosed Nuclei (%) [8]: 19%
- Population Tubulin-Different-Phenotype (%) [8]: 47%
- Total Cell Count [8]: 378
- Population Apoptotic (%) [9]: 18%
- Population Fragmented Nuclei (%) [9]: 11%
- Population Healthy Nuclei (%) [9]: 80%
- Population Hoechst High Intensity Objects (%) [9]: 3%
- Population Membrane Permeable-Phenotype (%) [9]: 1%
- Population Mitochondria Different-Phenotype (%) [9]: 16%
- Population Mitotic Cells (%) [9]: 81%
- Population Normal (%) [9]: 96%
- Population Pyknosed Nuclei (%) [9]: 7%
- Population Tubulin-Different-Phenotype (%) [9]: 10%
- Total Cell Count [9]: 1012
- Population Apoptotic (%) [10]: 30%
- Population Fragmented Nuclei (%) [10]: 14%
- Population Healthy Nuclei (%) [10]: 79%
- Population Hoechst High Intensity Objects (%) [10]: 4%
- Population Membrane Permeable-Phenotype (%) [10]: 0%
- Population Mitochondria Different-Phenotype (%) [10]: 21%
- Population Mitotic Cells (%) [10]: 69%
- Population Normal (%) [10]: 95%
- Population Pyknosed Nuclei (%) [10]: 5%
- Population Tubulin-Different-Phenotype (%) [10]: 12%
- Total Cell Count [10]: 685
- Population Apoptotic (%) [11]: 31%
- Population Fragmented Nuclei (%) [11]: 9%
- Population Healthy Nuclei (%) [11]: 73%
- Population Hoechst High Intensity Objects (%) [11]: 3%
- Population Membrane Permeable-Phenotype (%) [11]: 0%
- Population Mitochondria Different-Phenotype (%) [11]: 47%
- Population Mitotic Cells (%) [11]: 68%
- Population Normal (%) [11]: 96%
- Population Pyknosed Nuclei (%) [11]: 16%
- Population Tubulin-Different-Phenotype (%) [11]: 19%
- Total Cell Count [11]: 641
- Population Apoptotic (%) [12]: 55%
- Population Fragmented Nuclei (%) [12]: 8%
- Population Healthy Nuclei (%) [12]: 76%
- Population Hoechst High Intensity Objects (%) [12]: 5%
- Population Mitochondria Different-Phenotype (%) [12]: 66%
- Population Mitotic Cells (%) [12]: 44%
- Population Normal (%) [12]: 94%
- Population Pyknosed Nuclei (%) [12]: 15%
- Population Tubulin-Different-Phenotype (%) [12]: 28%
- Total Cell Count [12]: 525
